The target in the experiment is T1, Glucosyltransferase-I (Streptococcus mutans serotype c (strain ATCC 700610 / UA159)) (UniProt P08987).
T1 sequence (whole entry): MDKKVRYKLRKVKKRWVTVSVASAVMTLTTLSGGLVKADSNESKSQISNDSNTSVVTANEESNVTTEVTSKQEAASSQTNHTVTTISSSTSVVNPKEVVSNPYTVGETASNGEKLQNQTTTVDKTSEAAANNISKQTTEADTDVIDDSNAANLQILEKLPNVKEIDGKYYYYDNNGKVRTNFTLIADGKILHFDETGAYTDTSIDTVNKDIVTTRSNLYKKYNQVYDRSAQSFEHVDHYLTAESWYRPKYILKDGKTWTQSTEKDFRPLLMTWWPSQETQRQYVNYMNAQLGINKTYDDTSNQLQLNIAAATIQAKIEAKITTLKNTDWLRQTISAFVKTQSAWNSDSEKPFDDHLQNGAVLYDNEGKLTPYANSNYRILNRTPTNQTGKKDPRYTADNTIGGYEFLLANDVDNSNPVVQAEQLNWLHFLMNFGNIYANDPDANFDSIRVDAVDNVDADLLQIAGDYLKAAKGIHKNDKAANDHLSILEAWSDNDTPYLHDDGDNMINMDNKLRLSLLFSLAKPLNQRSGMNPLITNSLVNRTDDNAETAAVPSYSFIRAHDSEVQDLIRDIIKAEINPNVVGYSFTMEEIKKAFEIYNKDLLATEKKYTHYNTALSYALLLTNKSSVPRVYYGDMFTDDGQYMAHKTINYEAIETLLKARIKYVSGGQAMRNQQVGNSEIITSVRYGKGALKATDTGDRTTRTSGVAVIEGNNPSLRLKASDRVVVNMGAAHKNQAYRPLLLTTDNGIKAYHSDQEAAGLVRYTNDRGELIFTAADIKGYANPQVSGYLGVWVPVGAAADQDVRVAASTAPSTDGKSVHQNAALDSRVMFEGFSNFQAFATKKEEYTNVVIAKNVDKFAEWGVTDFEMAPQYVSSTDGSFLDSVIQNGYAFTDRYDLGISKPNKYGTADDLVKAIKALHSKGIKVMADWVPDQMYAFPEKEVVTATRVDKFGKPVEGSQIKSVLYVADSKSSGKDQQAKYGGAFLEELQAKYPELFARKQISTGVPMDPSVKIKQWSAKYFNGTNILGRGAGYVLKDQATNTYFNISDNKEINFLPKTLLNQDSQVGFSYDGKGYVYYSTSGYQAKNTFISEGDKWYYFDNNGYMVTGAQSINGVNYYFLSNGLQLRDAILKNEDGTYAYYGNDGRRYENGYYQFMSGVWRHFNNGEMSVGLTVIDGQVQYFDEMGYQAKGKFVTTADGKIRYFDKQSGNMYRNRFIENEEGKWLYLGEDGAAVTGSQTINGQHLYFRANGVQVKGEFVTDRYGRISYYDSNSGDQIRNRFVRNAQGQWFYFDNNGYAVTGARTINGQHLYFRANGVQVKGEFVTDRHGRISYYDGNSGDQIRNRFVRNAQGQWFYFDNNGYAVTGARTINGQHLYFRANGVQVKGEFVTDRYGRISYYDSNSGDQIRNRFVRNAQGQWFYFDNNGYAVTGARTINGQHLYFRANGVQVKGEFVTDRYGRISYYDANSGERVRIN
Description: Inhibition of Wild-type Streptococcus mutans UA159 glucosyltransferase B by zymography. The method in brief:
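S. mutans UA159 wild type co-incubated with compound at different concentrations; Gtfs concentrated from supernatants, separated by SDS-PAGE and assayed by zymography, glucan band intensity reflecting enzyme activity.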

Consider `O=C(/C=C\c1ccc(O)cc1O)c1cccc(O)c1`, for which the inhibition entry is “Dose-dependent effect”.

These data come from ChEMBL document CHEMBL3822431, “Hydroxychalcone inhibitors of Streptococcus mutans glucosyl transferases and biofilms as potential anticaries agents” (Bioorg Med Chem Lett, 2016).
